Screening data as filed in PubChem.
NR3A LBD binder: modulates the human NR3A ligand-binding domain; Tm shift relative to glycine control, % at 25 µM; hit rate 2.5% among 340,000; NR3A LBD differential scanning fluorimetry, Tm shift; 0% = protein alone, 100% = glycine-bound protein;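 active means melting temperature shift of at least 10% of the positive control shift, at one fixed dose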
MPTP inh: permeability transition pore inhibition. inhibition, % at 10 µM. AID 602449. hit rate 1.4% among 360,000. isolated mouse mitochondria, Ca2+ swelling absorbance, 30 min;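 active means inhibition of 50% or more, scaled per plate between neutral and stimulator controls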
aDG glyco up: alpha-DG glycosylation activation | Pro5-aDG cells, alpha-DG glycosylation AlphaScreen (IIH6); 0% Pro5, 100% B10-LARGE cell signal | activation, % at 10 µM | hit rate 0.22% among 360,000;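 active means activation of at least 8% versus controls, or a plate z-score of at least 8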;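 further: Pro5 are CHO cells carrying HIG-tagged alpha-DG that lacks glycosylation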
procasp3 activ: procaspase-3 (human) activation | P42574 | recombinant procaspase-3 D3A, Ac-DEVD-pNA absorbance 405 nm | activation, % at 8.5 µM | hit rate 0.11% among 330,000 | AID 463141;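 active means activation above the mean of all tested compounds plus 3 SD, cut at about 21% in these data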
Target sequence (P42574 whole entry D9A/D28A/D175A): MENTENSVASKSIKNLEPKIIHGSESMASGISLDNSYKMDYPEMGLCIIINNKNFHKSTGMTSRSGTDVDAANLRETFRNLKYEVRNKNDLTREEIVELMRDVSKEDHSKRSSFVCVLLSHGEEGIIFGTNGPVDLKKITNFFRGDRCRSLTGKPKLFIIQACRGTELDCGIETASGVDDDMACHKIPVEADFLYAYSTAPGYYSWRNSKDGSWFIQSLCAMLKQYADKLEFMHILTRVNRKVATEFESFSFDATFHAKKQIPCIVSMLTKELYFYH
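Assay system: Procaspase-3 D3A mutant, all three cleavage aspartates alanine. Buffer or medium: Zinc-free HEPES saline buffer with Triton X-100. Times: 1 h compound preincubation, 2 h substrate hydrolysis at 25 °C. Measured by: 405 nm absorbance of p-nitroaniline, reads at 0 and 120 min. Read-out basis: percent activation relative to control range. Replicates: singlicate.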
proCasp7 act: counter-screen for procaspase-3 activators: activators of human procaspase-7 | activation, % at 8.5 µM | hit rate 0.093% among 330,000 | recombinant procaspase-7, Ac-DEVD-pNA absorbance 405 nm; D23A/D198A/D206A triple mutant, cannot self-cleave; scale: DMSO 0, 5 µM enzyme 100 | P55210;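 active means percent activation above the screen-wide mean plus 3 SD, cut at about 25% in these data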
Target sequence (P55210 whole entry D23A/D198A/D206A): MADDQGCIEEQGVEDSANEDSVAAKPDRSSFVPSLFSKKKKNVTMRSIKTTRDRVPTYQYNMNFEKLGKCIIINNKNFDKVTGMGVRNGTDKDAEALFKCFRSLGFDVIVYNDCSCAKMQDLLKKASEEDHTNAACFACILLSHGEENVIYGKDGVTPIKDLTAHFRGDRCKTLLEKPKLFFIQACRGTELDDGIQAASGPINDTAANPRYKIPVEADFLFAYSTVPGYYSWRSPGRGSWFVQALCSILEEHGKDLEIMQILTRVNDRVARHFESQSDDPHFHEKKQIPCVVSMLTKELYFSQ
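buffer or medium = Zinc-free HEPES/NaCl buffer, pH 7.4 | material = Procaspase-7 triple mutant (PC-7 D3A) | input = 2 µM procaspase-7 mutant as dispensed | signal = Epi-absorbance of released pNA at 405 nm, two timepoints | timing = 1 h preincubation, 2 h reaction | replicates = singlicate compound testing | evaluation = % activation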
Rh123 counter: mitochondrial membrane potential, counter-screen. shares compounds with MPTP inh. isolated mitochondria, Rhodamine 123 fluorescence. inhibition, % at 10 µM. hit rate 78% among 5,000. AID 624504; in the data active means inhibition above about 22%
MPTP swell DR: dose response confirmation of mitochondrial permeability transition pore inhibitors; shares compounds with MPTP inh; isolated mitochondria swelling, absorbance; IC50, µM; hit rate 58% among 780; AID 651561; in the data active means IC50 below about 20 µM
MPTP cs DR: counter-screen for mitochondrial permeability transition pore inhibitors, dose response. shares compounds with MPTP inh. isolated mitochondria counterscreen, fluorescence read-out. IC50, µM. hit rate 49% among 780. AID 651564; in the data active means IC50 below about 80 µM
Hits are given with their value. A selection: hits, their analogues and other compounds. The true share with any hit is near 3.7%.

For CC(C)(C)c1ccc(OCCCn2ccnc2)cc1 the results were NR3A LBD binder inactive, MPTP inh active, aDG glyco up inactive, procasp3 activ inactive, proCasp7 act inactive, Rh123 counter inactive, MPTP swell DR 13.3 and MPTP cs DR 27.2.
`Cc1ccc(Cl)c(NC(=O)COC(=O)c2nn(C)c(=O)c3ccccc23)c1Cl` gave NR3A LBD binder inactive, MPTP inh inactive, aDG glyco up inactive, procasp3 activ inactive and proCasp7 act inactive.
For Cc1ccc(C)c(CNC(=O)Nc2ccccc2)c1 the results were NR3A LBD binder inactive, MPTP inh inactive, aDG glyco up inactive, procasp3 activ inactive and proCasp7 act inactive.
For COCc1cc(C)nc2sc(C(=O)Nc3ccccc3C)c(N)c12 the results were NR3A LBD binder inactive, MPTP inh inactive, aDG glyco up inactive, procasp3 activ inactive and proCasp7 act inactive.
CCCCC[C@H](C)N1C[C@H](COCc2ccccc2)Oc2cc(N3CCC[C@@H]3COC)ccc2S1(=O)=O was read as MPTP inh inactive and aDG glyco up inactive.
`C[C@H](O)CNC(=O)c1[nH]cnc1C(=O)N[C@@H](C)c1ccccc1` gave MPTP inh inactive and aDG glyco up inactive.
`O=C(OCc1cnc(Cl)s1)c1c(F)cccc1F` gave NR3A LBD binder inactive, MPTP inh inactive, aDG glyco up inactive, procasp3 activ inactive and proCasp7 act inactive.
Screening CC1(C)CN(C2CCCCC2)C(=O)[C@H]1CC(=O)Nc1ccc(Br)cc1 returned MPTP inh inactive and aDG glyco up inactive.
COc1ccccc1[C@@H]1C(c2cccc(Cl)c2)=NN(c2ccccc2)[C@H]1C(=O)N1CCOC1=O was read as NR3A LBD binder inactive, MPTP inh inactive, aDG glyco up inactive, procasp3 activ inactive and proCasp7 act inactive.
CCN(CC)S(=O)(=O)c1ccc(O)c(C(=O)OCC(=O)Nc2ccc(OC(F)(F)F)cc2)c1 was read as NR3A LBD binder inactive, MPTP inh 101.6, aDG glyco up inactive, procasp3 activ inactive, proCasp7 act inactive and Rh123 counter 83.9.
Cc1ccccc1NC(=S)NC(NC(=O)COc1ccccc1)C(Cl)(Cl)Cl (configuration not stated) was read as NR3A LBD binder inactive, MPTP inh 80.1, aDG glyco up inactive, procasp3 activ inactive, proCasp7 act inactive and Rh123 counter 82.9.
For C[C@H](CO)N1C[C@H](C)[C@@H](CN(C)Cc2ccccn2)Oc2ncc(-c3ccccc3)cc2C1=O the results were MPTP inh inactive and aDG glyco up inactive.
CSc1nc(N)c2cn[nH]c2n1 was read as NR3A LBD binder inactive, MPTP inh inactive and aDG glyco up inactive.
`CCc1ccc(OCC(=O)NC(NC(=S)Nc2ccc(C)cc2C)C(Cl)(Cl)Cl)cc1` (configuration not stated) gave NR3A LBD binder inactive, MPTP inh inactive, aDG glyco up inactive, procasp3 activ inactive and proCasp7 act inactive.
`S=C(NCCSCc1ccc(Cl)cc1)Nc1ccccc1` gave NR3A LBD binder 11.5, MPTP inh 68.1, aDG glyco up inactive, procasp3 activ inactive, proCasp7 act inactive and Rh123 counter 97.0.
Screening CN(C(=O)CSc1nc2ccccc2c(=O)n1-c1ccc(F)cc1)C1CCS(=O)(=O)C1 (configuration not stated) returned NR3A LBD binder inactive, MPTP inh inactive, aDG glyco up inactive, procasp3 activ inactive and proCasp7 act inactive.
Screening Cc1cccc(Nc2ncnc3ccc(Br)cc23)c1 returned NR3A LBD binder inactive, MPTP inh inactive, aDG glyco up inactive, procasp3 activ inactive and proCasp7 act inactive.
Screening COC(=O)[C@@]12C[C@@H](CC(=O)N3CCSCC3)C(=O)N(Cc3ccc4c(c3)OCO4)C1=CCC(C)(C)C2 returned MPTP inh inactive and aDG glyco up inactive.
`CC(C)(C)c1ccc(N/N=C(\C#N)S(=O)(=O)C(C)(C)C)cc1` gave NR3A LBD binder inactive, MPTP inh 86, aDG glyco up inactive, procasp3 activ inactive, proCasp7 act inactive and Rh123 counter 86.
For CC(C)(C)OC(=O)NCCCCCc1nnc(SCC(=O)Nc2cccc(Cl)c2)o1 the results were NR3A LBD binder inactive, MPTP inh 74.5, aDG glyco up inactive, procasp3 activ inactive, proCasp7 act inactive and Rh123 counter 56.6.
O=[N+]([O-])c1ccc2nc(-c3ccc(Cl)cc3)n(OCc3ccccc3)c2c1 was read as NR3A LBD binder 18, MPTP inh 89, aDG glyco up inactive, procasp3 activ inactive, proCasp7 act inactive and Rh123 counter 94.
Screening CN(C)CCCNc1ncnc2scc(-c3ccccc3)c12 returned NR3A LBD binder inactive, MPTP inh inactive, aDG glyco up inactive, procasp3 activ inactive and proCasp7 act inactive.
Screening Cc1cc(C(=O)CSc2ncnc3ccccc23)c(C)n1C1CC1 returned NR3A LBD binder inactive, MPTP inh inactive, aDG glyco up inactive, procasp3 activ inactive and proCasp7 act inactive.
For CCCCC#Cc1ccc(C(=O)NNC(=O)Nc2cc(Cl)cc(Cl)c2)o1 the results were NR3A LBD binder inactive, MPTP inh 78.9, aDG glyco up inactive, procasp3 activ inactive, proCasp7 act inactive and Rh123 counter 76.8.
For Cc1[nH]n(-c2ccccc2)c(=O)c1C(c1ccc(O)c([N+](=O)[O-])c1)c1c(C)[nH]n(-c2ccccc2)c1=O the results were NR3A LBD binder inactive, MPTP inh 90.8, aDG glyco up inactive, procasp3 activ inactive, proCasp7 act inactive and Rh123 counter 73.7.
For Cc1ccc(C(=O)Nc2nc(-c3cccnc3)cs2)o1 the results were NR3A LBD binder inactive, MPTP inh inactive, aDG glyco up inactive, procasp3 activ inactive and proCasp7 act inactive.
CCc1ccccc1NC(=O)CCNS(=O)(=O)c1cc(Br)cnc1N was read as NR3A LBD binder inactive, MPTP inh inactive, aDG glyco up inactive, procasp3 activ inactive and proCasp7 act inactive.
Screening Cc1c(CC(=O)N2CCN(C(=O)C3COc4ccccc4O3)CC2)c(=O)oc2cc(O)cc(O)c12 (configuration not stated) returned NR3A LBD binder inactive, MPTP inh inactive, aDG glyco up inactive, procasp3 activ inactive and proCasp7 act inactive.
For OC[C@@H]1CN(Cc2ccncc2)C[C@H](n2cnc3c(NCc4ccncc4)ncnc32)O1 the results were MPTP inh inactive and aDG glyco up inactive.
Screening CC(C)(C)c1ccc(OCc2ccc(C(=O)N/N=C/c3ccc(O)c(O)c3)cc2)cc1 returned NR3A LBD binder 24, MPTP inh 85, aDG glyco up inactive, procasp3 activ inactive, proCasp7 act inactive and Rh123 counter inactive.
COCC(=O)Nc1ccc2c(c1)[C@@H]1C[C@H](CC(=O)OC)O[C@H](CO)[C@@H]1O2 was read as MPTP inh inactive and aDG glyco up inactive.
